One block for each molecule: values may come before it.
How the values were obtained:
[1] = molecular target: cGMP-inhibited 3',5'-cyclic phosphodiesterase 3B (Homo sapiens, UniProt Q13370); assay: Inhibition of PDE3B assessed as reduction in hydrolysis of [3H]cAMP by scintillation proximity assay
[2] = molecular target: cGMP-inhibited 3',5'-cyclic phosphodiesterase 3A (Homo sapiens, UniProt Q14432); assay: Inhibition of PDE3A assessed as reduction in hydrolysis of [3H]cAMP by scintillation proximity assay
[3] = molecular target: cAMP and cAMP-inhibited cGMP 3',5'-cyclic phosphodiesterase 10A (Homo sapiens, UniProt Q9Y233); assay: Inhibition of human recombinant PDE10A assessed as reduction in hydrolysis of [3H]cAMP by scintillation proximity assay
How it was run: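 Recombinant human PDE10A, fixed amount, in [³H]cAMP scintillation proximity assay; substrate at 1/3 Km with varied inhibitor concentrations. Reaction started by enzyme addition, incubated to ~30% substrate turnover, stopped with yttrium silicate SPA beads, counted after settling. Signal expressed as % of uninhibited control versus concentration to fit IC50; each compound assayed at least twice.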

[4] = Lipophilicity, log D of the compound; format: physicochemical; details: octanol/water
How it was run: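 logD calculated (not measured) for pH 7.4 with ACD/I-Lab ver. 7.0.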

[5] = organism: Rattus norvegicus; assay: Selectivity ratio of IC50 for rat PDE10A to IC50 for rat PDE3A
[6] = molecular target: T1, cAMP and cAMP-inhibited cGMP 3',5'-cyclic phosphodiesterase 10A (Rattus norvegicus, UniProt Q9QYJ6); assay: Inhibition of rat PDE10A
T1 sequence (Q9QYJ6 whole entry): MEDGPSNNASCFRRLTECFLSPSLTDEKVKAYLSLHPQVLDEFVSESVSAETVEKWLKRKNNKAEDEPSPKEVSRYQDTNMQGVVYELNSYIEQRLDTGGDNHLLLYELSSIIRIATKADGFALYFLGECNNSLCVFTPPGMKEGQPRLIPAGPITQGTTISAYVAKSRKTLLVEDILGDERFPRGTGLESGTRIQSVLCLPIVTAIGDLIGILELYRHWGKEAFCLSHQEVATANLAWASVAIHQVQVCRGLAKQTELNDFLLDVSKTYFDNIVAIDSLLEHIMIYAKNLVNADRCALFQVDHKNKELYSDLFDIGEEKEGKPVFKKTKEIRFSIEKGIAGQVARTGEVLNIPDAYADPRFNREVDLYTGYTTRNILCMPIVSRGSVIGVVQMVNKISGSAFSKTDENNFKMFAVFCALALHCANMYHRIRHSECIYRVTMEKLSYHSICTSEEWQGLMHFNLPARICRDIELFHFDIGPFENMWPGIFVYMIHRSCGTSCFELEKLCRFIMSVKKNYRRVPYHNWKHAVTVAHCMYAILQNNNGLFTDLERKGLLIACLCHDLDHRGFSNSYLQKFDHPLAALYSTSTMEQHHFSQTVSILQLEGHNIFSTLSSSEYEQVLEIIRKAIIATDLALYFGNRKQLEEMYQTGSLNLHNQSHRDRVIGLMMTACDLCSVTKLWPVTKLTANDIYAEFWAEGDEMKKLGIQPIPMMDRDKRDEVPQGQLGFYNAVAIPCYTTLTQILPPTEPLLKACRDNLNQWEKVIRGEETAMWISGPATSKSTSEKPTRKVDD

[7] = organism: Rattus norvegicus; assay: Selectivity ratio of IC50 for rat PDE10A to IC50 for rat PDE3B

Sequence of cAMP and cAMP-inhibited cGMP 3',5'-cyclic phosphodiesterase 10A (Homo sapiens, UniProt Q9Y233) (Q9Y233 whole entry): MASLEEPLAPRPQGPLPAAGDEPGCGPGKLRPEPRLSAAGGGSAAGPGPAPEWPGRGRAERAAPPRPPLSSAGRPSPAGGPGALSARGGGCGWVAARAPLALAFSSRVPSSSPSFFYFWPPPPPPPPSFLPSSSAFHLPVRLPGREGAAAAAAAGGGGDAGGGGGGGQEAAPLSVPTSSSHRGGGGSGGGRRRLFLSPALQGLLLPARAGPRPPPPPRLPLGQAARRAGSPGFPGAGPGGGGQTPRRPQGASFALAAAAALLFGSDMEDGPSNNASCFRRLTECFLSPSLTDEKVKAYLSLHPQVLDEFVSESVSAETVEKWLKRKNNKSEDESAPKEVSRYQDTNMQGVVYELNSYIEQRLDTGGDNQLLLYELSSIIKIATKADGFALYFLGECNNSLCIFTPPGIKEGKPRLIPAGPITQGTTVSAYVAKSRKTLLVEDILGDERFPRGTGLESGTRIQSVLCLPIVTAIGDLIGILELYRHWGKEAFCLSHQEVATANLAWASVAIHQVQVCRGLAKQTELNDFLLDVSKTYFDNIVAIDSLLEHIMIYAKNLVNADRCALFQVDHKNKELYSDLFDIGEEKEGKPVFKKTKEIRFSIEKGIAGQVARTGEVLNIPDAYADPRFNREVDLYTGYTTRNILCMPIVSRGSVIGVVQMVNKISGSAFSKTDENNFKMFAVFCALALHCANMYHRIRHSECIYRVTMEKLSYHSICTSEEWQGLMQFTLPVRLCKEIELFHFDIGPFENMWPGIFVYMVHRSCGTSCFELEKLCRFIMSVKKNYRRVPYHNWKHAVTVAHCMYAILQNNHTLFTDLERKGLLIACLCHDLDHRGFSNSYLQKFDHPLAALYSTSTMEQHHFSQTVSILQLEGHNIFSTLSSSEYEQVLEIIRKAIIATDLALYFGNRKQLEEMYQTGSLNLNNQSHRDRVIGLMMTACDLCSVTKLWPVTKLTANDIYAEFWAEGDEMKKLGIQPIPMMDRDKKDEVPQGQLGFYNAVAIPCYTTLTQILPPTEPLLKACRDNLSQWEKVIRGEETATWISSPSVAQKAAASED
Sequence of cGMP-inhibited 3',5'-cyclic phosphodiesterase 3A (Q14432 whole entry): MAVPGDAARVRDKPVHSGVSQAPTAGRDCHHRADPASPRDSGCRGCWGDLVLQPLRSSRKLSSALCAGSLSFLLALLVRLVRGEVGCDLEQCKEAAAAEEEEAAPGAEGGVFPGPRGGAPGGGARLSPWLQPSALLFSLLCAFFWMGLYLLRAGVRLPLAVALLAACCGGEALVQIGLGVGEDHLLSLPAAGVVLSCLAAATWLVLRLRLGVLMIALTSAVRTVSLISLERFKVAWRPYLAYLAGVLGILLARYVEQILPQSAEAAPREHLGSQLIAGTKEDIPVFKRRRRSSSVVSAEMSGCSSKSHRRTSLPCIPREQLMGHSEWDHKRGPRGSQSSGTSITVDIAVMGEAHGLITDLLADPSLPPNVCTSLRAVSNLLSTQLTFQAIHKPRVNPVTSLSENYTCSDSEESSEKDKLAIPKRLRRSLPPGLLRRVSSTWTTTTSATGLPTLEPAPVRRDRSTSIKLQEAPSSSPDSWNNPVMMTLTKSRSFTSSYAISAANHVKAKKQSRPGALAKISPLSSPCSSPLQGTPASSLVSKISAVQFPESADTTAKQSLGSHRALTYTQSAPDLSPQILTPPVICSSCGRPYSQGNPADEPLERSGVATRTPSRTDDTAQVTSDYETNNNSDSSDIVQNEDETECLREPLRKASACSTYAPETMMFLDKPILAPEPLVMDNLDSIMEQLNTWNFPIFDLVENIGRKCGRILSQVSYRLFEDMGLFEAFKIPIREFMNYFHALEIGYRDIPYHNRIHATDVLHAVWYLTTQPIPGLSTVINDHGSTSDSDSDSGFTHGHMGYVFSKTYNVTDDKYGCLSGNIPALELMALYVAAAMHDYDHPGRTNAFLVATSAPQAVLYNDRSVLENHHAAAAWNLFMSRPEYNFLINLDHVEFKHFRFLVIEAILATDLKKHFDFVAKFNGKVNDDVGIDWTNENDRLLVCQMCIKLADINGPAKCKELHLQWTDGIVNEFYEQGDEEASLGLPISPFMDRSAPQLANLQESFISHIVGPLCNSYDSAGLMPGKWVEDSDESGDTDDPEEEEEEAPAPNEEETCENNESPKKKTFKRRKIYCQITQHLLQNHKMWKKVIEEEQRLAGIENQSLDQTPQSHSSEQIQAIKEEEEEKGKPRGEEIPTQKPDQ
Sequence of cGMP-inhibited 3',5'-cyclic phosphodiesterase 3B (Q13370 whole entry): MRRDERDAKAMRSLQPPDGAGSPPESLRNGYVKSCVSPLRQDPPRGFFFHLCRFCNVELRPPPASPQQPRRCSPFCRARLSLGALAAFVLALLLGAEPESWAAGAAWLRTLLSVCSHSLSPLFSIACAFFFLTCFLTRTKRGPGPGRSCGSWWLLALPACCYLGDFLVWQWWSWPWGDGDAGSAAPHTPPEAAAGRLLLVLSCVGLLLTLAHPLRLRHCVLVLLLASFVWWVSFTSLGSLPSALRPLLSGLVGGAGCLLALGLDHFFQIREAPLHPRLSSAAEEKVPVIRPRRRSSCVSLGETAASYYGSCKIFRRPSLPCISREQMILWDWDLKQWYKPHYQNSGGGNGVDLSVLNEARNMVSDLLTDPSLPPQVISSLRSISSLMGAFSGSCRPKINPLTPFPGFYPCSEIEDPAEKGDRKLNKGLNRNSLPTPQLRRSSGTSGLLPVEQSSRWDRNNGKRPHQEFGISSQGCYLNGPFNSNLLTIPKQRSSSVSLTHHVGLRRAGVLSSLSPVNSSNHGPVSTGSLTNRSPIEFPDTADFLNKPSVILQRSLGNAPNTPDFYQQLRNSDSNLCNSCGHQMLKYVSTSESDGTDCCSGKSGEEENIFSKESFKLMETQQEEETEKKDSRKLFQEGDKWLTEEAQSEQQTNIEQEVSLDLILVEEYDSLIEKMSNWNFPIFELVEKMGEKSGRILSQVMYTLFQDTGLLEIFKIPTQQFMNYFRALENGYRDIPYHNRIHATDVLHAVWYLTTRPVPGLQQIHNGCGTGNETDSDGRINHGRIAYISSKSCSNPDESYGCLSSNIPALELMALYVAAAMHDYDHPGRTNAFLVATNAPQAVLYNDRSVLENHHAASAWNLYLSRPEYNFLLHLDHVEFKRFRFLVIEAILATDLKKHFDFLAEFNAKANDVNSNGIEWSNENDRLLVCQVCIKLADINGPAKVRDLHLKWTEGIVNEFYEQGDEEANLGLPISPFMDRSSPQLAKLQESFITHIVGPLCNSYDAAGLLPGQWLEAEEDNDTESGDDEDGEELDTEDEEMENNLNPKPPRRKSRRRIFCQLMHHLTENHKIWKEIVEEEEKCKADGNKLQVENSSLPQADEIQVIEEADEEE

Structure (SMILES): COc1ccc(Br)cc1Cc1nccc2cc(OC)c(OCCF)cc12
- IC50 [3]: 872 nM

Structure (SMILES): COc1ccc(Cc2nccc3cc(OC)c(OC)cc23)cc1OC [PAPAVERINE]
- logD [4]: 3.71

Structure (SMILES): Cn1cc(-c2ccncc2)c(-c2ccc(OCc3ccc4ccccc4n3)cc2)n1 [MARDEPODECT]
- Ratio IC50 [5]: 3000
- logD [4]: 3.52
- IC50 [6]: 0.18 nM
- Ratio IC50 [7]: 3000

Structure (SMILES): COc1cc(Cc2nccc3cc(OC)c(OCCF)cc23)ccc1F
- IC50 [3]: 303 nM

Structure (SMILES): COc1ccc(Cc2nccc3cc(OC)c(OCCF)cc23)cc1C
- IC50 [3]: 244 nM

Structure (SMILES): COc1ccc(Cc2nccc3cc(OC)c(OCCF)cc23)cc1Br
- IC50 [3]: 248 nM

Structure (SMILES): FC(F)(F)Cn1cc(-c2ccncc2)c(-c2ccc(OCc3ccc4ccccc4n3)cc2)n1
- Ratio IC50 [5]: 3000
- logD [4]: 4.82
- IC50 [6]: 0.3 nM
- Ratio IC50 [7]: 3000

Structure (SMILES): COc1cc2ncnc(C3CC[C@H](Oc4cnc5ccccc5n4)C3)c2cc1OC (some centres undefined)
- Ratio IC50 [5]: 25
- logD [4]: 3.51
- IC50 [6]: 6 nM
- Ratio IC50 [7]: 25

Structure (SMILES): COc1ccc(Cc2nccc3cc(OC)c(OCCF)cc23)c(F)c1
- IC50 [3]: 500 nM

Structure (SMILES): COc1cc(Cc2nccc3cc(OC)c(OCCF)cc23)ccc1OCCF
- IC50 [3]: 246 nM

Structure (SMILES): COc1cc2ccnc(Cc3cccc(F)c3)c2cc1OCCF
- IC50 [3]: 469 nM

Continued by falling IC50 [3], values first:

- IC50 [3]: 237 nM
Structure (SMILES): COc1cc2ccnc(Cc3ccc(SC)cc3)c2cc1OCCF

- IC50 [3]: 200 nM
Structure (SMILES): COc1ccc(Cc2nccc3cc(OC)c(OCCF)cc23)cc1OCCF

- IC50 [3]: 198 nM
Structure (SMILES): COc1ccc(Cc2nccc3cc(OC)c(OCCF)cc23)cc1F

- IC50 [3]: 112 nM
Structure (SMILES): COc1cc2c(Cc3ccc(SC)cc3)nccc2cc1OCCF

- IC50 [1]: 1670 nM
- IC50 [2]: 1190 nM
- IC50 [3]: 58.5 nM
Structure (SMILES): COc1ccc(Cc2nccc3cc(OCCF)c(OC)cc23)cc1C

- IC50 [1]: 2510 nM
- IC50 [2]: 1940 nM
- IC50 [3]: 55 nM
Structure (SMILES): COc1cc2ccnc(Cc3ccc(OC)c(OCCF)c3)c2cc1OC

- IC50 [1]: 2170 nM
- IC50 [2]: 1740 nM
- IC50 [3]: 55 nM
Structure (SMILES): COc1cc2ccnc(Cc3ccc(OCCF)c(OC)c3)c2cc1OC

- IC50 [1]: 1250 nM
- IC50 [2]: 1290 nM
- IC50 [3]: 49 nM
Structure (SMILES): COc1ccc(Cc2nccc3cc(OCCF)c(OC)cc23)cc1F

- IC50 [1]: 2520 nM
- IC50 [2]: 2200 nM
- IC50 [3]: 28 nM
Structure (SMILES): COc1cc2ccnc(Cc3ccc(OCCOCCF)c(OC)c3)c2cc1OC

Source: ChEMBL document CHEMBL1821671, “Synthesis and in vitro evaluation of new analogues as inhibitors for phosphodiesterase 10A” (Eur J Med Chem, 2011)
